In ChEMBL document CHEMBL3124803, “Integrating docking scores, interaction profiles and molecular descriptors to improve the accuracy of molecular docking: toward the discovery of novel Akt1 inhibitors” (Eur J Med Chem, 2014) one finds IC50 data, which are given here for six compounds.

SMILES strings stand for the structures.

One test relates to OVCAR-8. Kind of test: Cytotoxicity against human OVCAR8 cells assessed as growth inhibition after 72 hrs by MTT assay. Format: functional, cell-based. The note with it: OVCAR-8, 72 h. Summed up: (§1)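 Cells exposed to compound for 72 h, then MTT added. Formazan crystals dissolved in DMSO and absorbance read at 570 nm. Run in triplicate in three independent experiments. IC₅₀ (50% cell growth inhibition) derived by dose-effect analysis.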
For orientation: Tetrazolium dyes change colour on reduction, which living cells bring about.

In a further test the test system is HCT-116. Put plainly: Cytotoxicity against human HCT116 cells assessed as growth inhibition after 72 hrs by MTT assay. Format: functional, cell-based. The note with it: HCT-116, 72 h. Summed up: as §1
The target in test [1] is RAC-alpha serine/threonine-protein kinase (Homo sapiens, UniProt P31749). Put plainly: Inhibition of AKT1 (unknown origin) using ATP/eNOS as substrate incubated for 5 mins prior to substrate addition measured after 30 mins by fluorescence polarization assay. (In fluorescence polarisation assays a small probe gives low polarisation when free and higher when bound to something large.)
Sequence of RAC-alpha serine/threonine-protein kinase (P31749 whole entry): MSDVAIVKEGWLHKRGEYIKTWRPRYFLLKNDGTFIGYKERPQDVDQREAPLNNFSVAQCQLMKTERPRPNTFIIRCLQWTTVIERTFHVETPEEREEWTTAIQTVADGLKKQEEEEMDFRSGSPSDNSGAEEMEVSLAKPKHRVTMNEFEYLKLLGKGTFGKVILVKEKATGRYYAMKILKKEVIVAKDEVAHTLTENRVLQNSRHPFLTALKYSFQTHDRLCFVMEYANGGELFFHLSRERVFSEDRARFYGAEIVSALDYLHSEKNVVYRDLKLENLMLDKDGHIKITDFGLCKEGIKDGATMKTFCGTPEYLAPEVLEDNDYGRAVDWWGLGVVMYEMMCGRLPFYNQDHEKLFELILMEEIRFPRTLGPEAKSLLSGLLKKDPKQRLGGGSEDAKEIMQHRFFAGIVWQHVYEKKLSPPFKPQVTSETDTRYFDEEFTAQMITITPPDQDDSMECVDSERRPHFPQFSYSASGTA

Take `Nc1ncnc(N2CCN(C(=O)C(N)Cc3ccc(Cl)cc3)CC2)c1Br` (racemic): the IC50 is 22.7 µM with OVCAR-8, 5.15 µM in the test on HCT-116 and 7.7 nM in test [1].

As for `CNc1cc(N2CCC(CN)(c3ccc(Cl)c(Cl)c3)CC2)ncn1`, the IC50 in the test on HCT-116 was 16.7 µM; in test [1] it was 1830 nM.

Consider `NCC1(c2ccc(Cl)c(Cl)c2)CCN(c2cc(N)ncn2)CC1`, for which the IC50 was 19.8 µM in the test with HCT-116 and 4320 nM in test [1].

Take `Nc1ncnc(N2CCN(C(=O)C(N)Cc3ccc(Cl)cc3)CC2)c1Cl` (racemic): the IC50 in the test with OVCAR-8 turned out to be 26.1 µM; in the test on HCT-116, 4.36 µM; in test [1] it was 17 nM.

On to `Nc1ncnc(N2CCN(C(=O)C(N)Cc3ccccc3)CC2)c1Br` (racemic), for which the IC50 in the test with HCT-116 stood at 6.19 µM; in test [1] it was 432 nM.

On to `Nc1ncnc(N2CCN(C(=O)[C@@H](N)Cc3ccccc3)CC2)c1Cl`, for which the IC50 with HCT-116 was 28.7 µM; in test [1] it was 1830 nM.

As a reminder, the IC50 is the concentration that inhibits the measured activity by half.
